Results from different studies.
Lines come from different studies, so protocols differ.
Organism: Staphylococcus aureus
Effect on: microbial growth

SMILES	test	system	setting	MIC
Cc1onc(-c2ccccc2)c1C(=O)N[C@@H]1C(=O)N2[C@@H]1SC(C)(C)[C@@H]2C(=O)O	broth dilution	MRSA	–	32 µg/mL
CCCCCCCCCCCC(=O)CP(=O)(O)O	–	ATCC33591 MRSA	drug-resistant strain	100 µg/mL
COC(=O)c1cc(-c2cccc(NC(=O)Nc3ccc(Cl)cc3Cl)c2)on1	broth dilution	ATCC29213	–	> 64 µg/mL
c1ccc(CCOC2CCCc3c2[nH]c2ccccc32)cc1 (stereo not drawn)	broth dilution	VISA	–	> 16 µg/mL
CCOC(=O)c1cc(-c2cccc(NC(=O)Nc3ccc(Cl)c(Cl)c3)c2)on1	broth dilution	ATCC29213	–	> 64 µg/mL
CN[C@H](CC(C)C)C(=O)N[C@H]1C(=O)N[C@@H](CC(N)=O)C(=O)N[C@H]2C(=O)N[C@H]3C(=O)N[C@H](C(=O)N[C@H](C(=O)O)c4cc(O)cc(O)c4-c4cc3ccc4O)[C@H](O)c3ccc(c(Cl)c3)Oc3cc2cc(c3O[C@@H]2O[C@H](CO)[C@@H](O)[C@H](O)[C@H]2O[C@H]2C[C@](C)(N)[C@H](O)[C@H](C)O2)Oc2ccc(cc2Cl)[C@H]1O	broth dilution	ATCCBAA41	drug-resistant strain	1 µg/mL
COC(=O)c1cccc(Oc2ccc(NC(=O)Nc3ccc(Cl)c(C(F)(F)F)c3)cc2)c1	–	NCTC8325	–	0.5 µM
O=[N+]([O-])c1cccc(-c2nc3ccccc3[nH]2)c1	broth dilution	ATCC43300 MRSA	drug-resistant strain	64 µg/mL
CO[C@H]1[C@H](O[C@H]([C@H]2O[C@@H](n3ccc(=O)[nH]c3=O)[C@H](O)[C@@H]2O)[C@H](NCCCNC(=O)[C@@H](NC(=O)[C@@H](NC(=O)N[C@H](C(=O)O)C(C)C)[C@@H]2CCN=C(N)N2)[C@@H](OC(=O)CCCCCCC(C)C)C(C)C)C(=O)O)O[C@H](CN)[C@H]1O	–	NEWMAN	–	> 32 µg/mL
CCCCCCCC(=O)NP(=O)(O)O	–	ATCC33591 MRSA	drug-resistant strain	> 200 µg/mL
NC[C@H]1O[C@H](O[C@H]2[C@H](O)[C@@H](O[C@H]3O[C@H](CO)[C@@H](O)[C@H](N)[C@H]3O)[C@H](N)C[C@@H]2N)[C@H](O)[C@@H](O)[C@@H]1O	–	USA300	–	256 µg/mL
CCCCCCNC(=S)Nc1cccc(-c2cc(C(=O)OC)no2)c1	broth dilution	ATCC29213	–	> 64 µg/mL
Cc1ccc2nc(-c3ccc(F)cc3)n(Cc3ccccc3)c2c1	broth dilution	ATCC43300 MRSA	drug-resistant strain	64 µg/mL
N#CC(C#N)=Cc1ccc(O)c(O)c1	–	NCTC8325	–	> 30 µM
COC(=O)c1cc(-c2cccc(NC(=S)Nc3ccc(C#N)cc3)c2)on1	broth dilution	ATCC29213	–	> 64 µg/mL
CCCCCC/C=C\CCCCCCCCCc1cc(O)cc(O)c1	broth dilution	USA300	drug-resistant strain	> 64 µg/mL
Cc1ccc2nc(-c3ccco3)[nH]c2c1	broth dilution	ATCC43300 MRSA	drug-resistant strain	256 µg/mL
CN[C@H](CC(C)C)C(=O)N[C@H]1C(=O)N[C@@H](CC(N)=O)C(=O)N[C@H]2C(=O)N[C@H]3C(=O)N[C@H](C(=O)N[C@H](C(=O)O)c4cc(O)cc(O)c4-c4cc3ccc4O)[C@H](O)c3ccc(c(Cl)c3)Oc3cc2cc(c3O[C@@H]2O[C@H](CO)[C@@H](O)[C@H](O)[C@H]2O[C@H]2C[C@](C)(N)[C@H](O)[C@H](C)O2)Oc2ccc(cc2Cl)[C@H]1O	–	ATCC33591	drug-resistant strain	1.56 µg/mL
CN[C@H](CC(C)C)C(=O)N[C@H]1C(=O)N[C@@H](CC(N)=O)C(=O)N[C@H]2C(=O)N[C@H]3C(=O)N[C@H](C(=O)N[C@H](C(=O)O)c4cc(O)cc(O)c4-c4cc3ccc4O)[C@H](O)c3ccc(c(Cl)c3)Oc3cc2cc(c3O[C@@H]2O[C@H](CO)[C@@H](O)[C@H](O)[C@H]2O[C@H]2C[C@](C)(N)[C@H](O)[C@H](C)O2)Oc2ccc(cc2Cl)[C@H]1O	–	USA300	–	1 µg/mL
COc1ccc(Cc2cnc(N)nc2N)cc1OC	broth dilution	–	–	~50 µM
COC(=O)c1cc(-c2cccc(NC(=O)Nc3cccc(Cl)c3Cl)c2)on1	broth dilution	ATCC29213	–	8 to 16 µg/mL
O=[N+]([O-])c1ccc(-c2nc3ccccc3n2Cc2ccccc2)cc1	broth dilution	ATCC43300 MRSA	drug-resistant strain	4 µg/mL
CC1C(=NOCc2cc(-c3ccc(Cl)cc3)no2)CC(c2ccccc2)OC1c1ccccc1 (stereo not drawn)	broth dilution	MTCC96	24 h	25 µg/mL

SMILES	test	system	setting	MIC
CN[C@H](CC(C)C)C(=O)N[C@H]1C(=O)N[C@@H](CC(N)=O)C(=O)N[C@H]2C(=O)N[C@H]3C(=O)N[C@H](C(=O)N[C@H](C(=O)O)c4cc(O)cc(O)c4-c4cc3ccc4O)[C@H](O)c3ccc(c(Cl)c3)Oc3cc2cc(c3O[C@@H]2O[C@H](CO)[C@@H](O)[C@H](O)[C@H]2O[C@H]2C[C@](C)(N)[C@H](O)[C@H](C)O2)Oc2ccc(cc2Cl)[C@H]1O	broth dilution	BAA44 MRSA	drug-resistant strain	0.59 µM
C[C@H]1COc2c(N3CCN(C)CC3)c(F)cc3c(=O)c(C(=O)O)cn1c23	broth dilution	ATCC29213	–	0.125 µg/mL
CCCCCCCCCCCCCCCC(=O)N(C)[C@H](CO)C(=O)N[C@H](C)C(=O)NCC(=O)N(C)[C@@H]1C(=O)N[C@@H](C)C(=O)N[C@H](C(=O)O)Cc2ccc(O)c(c2)-c2cc1ccc2O	–	MRSA	–	25 µg/mL
Cc1ccc2[nH]c3c(c2c1)CCCC3NCCc1ccc(O)cc1 (stereo not drawn)	broth dilution	ATCC29213	–	16 µg/mL
COC(=O)c1cc(-c2cccc(NC(=O)Nc3ccccc3OC)c2)on1	broth dilution	ATCC29213	–	> 64 µg/mL
COc1cccc(OC)c1C(=O)N[C@@H]1C(=O)N2[C@@H]1SC(C)(C)[C@@H]2C(=O)O	–	ATCCBAA41	drug-resistant strain, clinical isolate	> 64 µg/mL
CC(c1ccc(Cl)c(Cl)c1)n1cnc2cc3c(cc21)CCCC3 (stereo not drawn)	–	–	–	3.1 to 6.3 µg/mL
[H]/N=C(/N)N[C@H]1[C@H](O)[C@@H](O)[C@H](O[C@@H]2O[C@@H](C)[C@](O)(C=O)[C@H]2O[C@@H]2O[C@@H](CO)[C@H](O)[C@@H](O)[C@@H]2NC)[C@@H](N/C(N)=N\[H])[C@@H]1O	–	USA300	–	64 µg/mL
Cc1ccc2nc(-c3c4ccccc4cc4ccccc34)[nH]c2c1	broth dilution	ATCC43300 MRSA	drug-resistant strain	128 µg/mL
CCCCCCCCCCCCCCCC(=O)C(F)(F)P(=O)(O)O	–	ATCC33591 MRSA	drug-resistant strain	100 µg/mL
CSc1ccc(-c2nc3ccc(C)cc3n2Cc2ccccc2)cc1	broth dilution	ATCC43300 MRSA	drug-resistant strain	256 µg/mL
COC(=O)c1cc(-c2cccc(NC(=S)Nc3ccc([N+](=O)[O-])cc3)c2)on1	broth dilution	ATCC29213	–	> 64 µg/mL
O=[N+]([O-])c1ccc(-c2nc3cc(F)ccc3[nH]2)o1	broth dilution	ATCC700699 MRSA	drug-resistant strain	4 µg/mL
Cc1ccc2nc(-c3cccc([N+](=O)[O-])c3)[nH]c2c1	broth dilution	ATCC43300 MRSA	drug-resistant strain	64 µg/mL
CC1(C)CC[C@]2(C(=O)O)CC[C@]3(C)C(=CC[C@@H]4[C@@]5(C)CC[C@H](O)C(C)(C)[C@@H]5CC[C@]43C)[C@@H]2C1	–	ATCC25904	–	256 µg/mL
Cc1ccc2nc(-c3ccccc3O)[nH]c2c1	broth dilution	ATCC43300 MRSA	drug-resistant strain	256 µg/mL
C=C(NC(=O)C(=C)NC(=O)c1csc(C2=N[C@@H]3c4csc(n4)[C@H]4NC(=O)c5csc(n5)[C@H]([C@](C)(O)[C@@H](C)O)NC(=O)[C@H]5CSC(=N5)/C(=C/C)NC(=O)[C@H]([C@@H](C)O)NC(=O)c5csc(n5)[C@]3(CC2)NC(=O)[C@H](C)NC(=O)C(=C)NC(=O)[C@H](C)NC(=O)[C@H]([C@@H](C)CC)N[C@@H]2C=Cc3c([C@H](C)O)cc(nc3[C@H]2O)C(=O)O[C@@H]4C)n1)C(N)=O	–	MSSA	–	0.06 µg/mL
O=C(Nc1ccc(Cl)c(C(F)(F)F)c1)N1CCCCC1	–	NCTC8325	–	30 µM
CCCCCCCCCCCC(=O)NP(=O)(O)O	–	ATCC33591 MRSA	drug-resistant strain	200 µg/mL
CC(=O)c1ccc(NC(=O)Nc2ccc(Cl)c(C(F)(F)F)c2)cc1	–	NCTC8325	–	30 µM
CCCCCCCCCCCCCCCC(=O)NP(=O)(O)O	–	ATCC33591 MRSA	drug-resistant strain	200 µg/mL
CC(=O)Nc1c2sscc-2[nH]c1=O	–	BAA1556 MRSA	drug-resistant strain	5 µM
